B1: tRNA (parent)
chain: GUUCCGUUGGCGUAAUGGUAACGCGUCUCCCUCCUAAGGAGAAGACUGCGGGUUCGAGUCCCGUACGGAACG

This sample holds only a part of the variants without activity.

The variants in the data set derive from B1. Briefly: yeast fitness relative to wild type (ratio to wild type); higher = fitter; tRNA-Arg(CCU), competitive growth, 37 C, YPD. In short, it runs like this:
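Gene amplicons from the start population and from each of six end populations were read by 100-nucleotide paired-end sequencing. Those end populations came from pooled Saccharomyces cerevisiae strains carrying tRNA-Arg(CCU) gene variants at the native locus, competed in YPD at 37°C for 24 hours. Fitness relative to wild type was worked out from changes in genotype frequencies. Genotypes needed ≥ 100 starting reads, and estimates < 0.5 were set to 0.5.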
Consider C27G C30U G56A, for which the yeast fitness was no more than 0.5.

In the case of U28G U64A, the yeast fitness amounted to 0.65.

U28G U64C: the yeast fitness stood at 0.864.

As to C29A G50C, the yeast fitness worked out at 0.553.

C29G C33U G58C C60G C62A: the yeast fitness was no more than 0.5.

For C27U G38A C55A, the yeast fitness is no more than 0.5.

Consider C27G C62U A65U, for which the yeast fitness worked out at 0.554.

As to U28A A40U C61A G68A, the yeast fitness was no more than 0.5.

In the case of C27A G68C, the yeast fitness stood at 0.893.

For C27U C31A U35C C55G C66U A70C, the yeast fitness is no more than 0.5.

For C29A C31U A43C G44C A65U, the yeast fitness is no more than 0.5.

On to C27U C34U A69U, for which the yeast fitness came to 0.528.

In the case of C29A G38A A69U, the yeast fitness is 0.583.

Take U28A C31U: the yeast fitness was 0.7.

For C29A C34U G48C A57U, the yeast fitness is no more than 0.5.

C27G U32G A42C C66U: the yeast fitness was no more than 0.5.

Regarding U28A A42U, the yeast fitness amounted to 0.812.

With U28A A42C, the yeast fitness was 0.797.

Regarding U28C G50U A65C, the yeast fitness was no more than 0.5.

As to U28C A45U C55A C66A, the yeast fitness was no more than 0.5.

On to C27G U28A C61U A65U A70U, for which the yeast fitness is no more than 0.5.

For U28G A70U, the yeast fitness is 0.842.

In the case of C27G A42G A57G U59G, the yeast fitness is no more than 0.5.

Turning to U28G G51U U64A C66U A69C, the yeast fitness is no more than 0.5.

Consider C29A C31G, for which the yeast fitness came out at 0.677.

On to C29A C31U, for which the yeast fitness worked out at 0.713.

In the case of C29A C31U A37U A65G, the yeast fitness was no more than 0.5.

Take C27U C49G: the yeast fitness amounted to 0.916.

On to U28C A42U A43G, for which the yeast fitness was found to be 0.597.

On to C27U C31U G52C U59G, for which the yeast fitness was no more than 0.5.

For the variant U28G G58C, the yeast fitness came out at 0.771.

For C27U A57G C60U, the yeast fitness was no more than 0.5.

With C27U C31G A40G, the yeast fitness was no more than 0.5.

In the case of C29A A37C, the yeast fitness is 0.597.

With C27G A40C C55G, the yeast fitness was no more than 0.5.

In the case of C27U C30U C34G A37C A69C, the yeast fitness is no more than 0.5.

In the case of U28G C62G, the yeast fitness is 0.587.

As to C29G C33G U35G G44A G67A, the yeast fitness was no more than 0.5.

With C27G C31G G68A, the yeast fitness was no more than 0.5.

Take C27G C49A G52C C60U: the yeast fitness is no more than 0.5.

For the variant C27G C30G, the yeast fitness was no more than 0.5.

With C29G A40U G58A, the yeast fitness is no more than 0.5.

Turning to C27U A36G, the yeast fitness turned out to be 0.85.

With U28C U47A C49U G63C, the yeast fitness is 0.683.

Consider C29A A57G, for which the yeast fitness was found to be 0.646.

Take C29A A57U: the yeast fitness was no more than 0.5.

In the case of C29G A57G, the yeast fitness was 0.715.

As for C29A C46A C49A, the yeast fitness is no more than 0.5.

C27G G44C U47C: the yeast fitness is no more than 0.5.

Turning to C27U C33G C34G G44A G50A G52A, the yeast fitness is 0.558.

For the variant C27U U47C G68A, the yeast fitness amounted to 0.672.

C27A U28C C29G C61A: the yeast fitness is 0.664.

With U28C A40U C55A, the yeast fitness is no more than 0.5.

For the variant U28C A37C A40U, the yeast fitness worked out at 0.568.

For the variant U28C G39C G44C C46U, the yeast fitness is no more than 0.5.

On to C29G C30G G63A, for which the yeast fitness was determined as 0.607.

As to U28G C46A C61G, the yeast fitness is no more than 0.5.

As for C27G A37G U64A, the yeast fitness is no more than 0.5.

For the variant C29A C33G C61U C66U, the yeast fitness is no more than 0.5.

As to C27U U28A U32A C34U A36C U47C C55A, the yeast fitness is no more than 0.5.

Regarding C27G A36C C46U G51C, the yeast fitness is 0.54.

Take C27A G58C: the yeast fitness amounted to 1.13.

Turning to C27G C29A C61U, the yeast fitness was no more than 0.5.

In the case of C29G C30A, the yeast fitness was determined as 0.585.

As for C27U G50C A65C, the yeast fitness was no more than 0.5.

With U28C C29A A69U, the yeast fitness amounted to 0.559.

C29G C30U U47C: the yeast fitness was no more than 0.5.

For C27G C31A A57U, the yeast fitness was found to be 0.573.

Regarding C27G C49U A65C, the yeast fitness was no more than 0.5.

On to U28C A37U A40U C49G A57U G68C A70G, for which the yeast fitness amounted to 0.624.

Turning to C29A C31U A43U, the yeast fitness came to 0.506.

As for C29A G44A C49A U59A, the yeast fitness was no more than 0.5.

As to C29A G51A C55A G56C A65U, the yeast fitness is no more than 0.5.

For the variant C27G A42G C60A, the yeast fitness was no more than 0.5.

Take C27U C31A U53A: the yeast fitness was no more than 0.5.

As for C27A U59C A69U, the yeast fitness came out at 0.713.

In the case of C27U A45G U53C, the yeast fitness was determined as 0.544.

For C29A A37G G67C, the yeast fitness stood at 0.62.

Consider C27U G41C A65C, for which the yeast fitness came to 0.588.

With C29G C30U A36C A40G, the yeast fitness was no more than 0.5.

Regarding C27G C29G C30U, the yeast fitness is no more than 0.5.

For U28C G58C, the yeast fitness is 0.912.

U28A C31A G44A: the yeast fitness was found to be 0.568.

For the variant C27U C29U C55A G58A, the yeast fitness was no more than 0.5.

With C27U C49U A57G, the yeast fitness turned out to be 0.703.

For the variant C27U G51C U59C, the yeast fitness is no more than 0.5.

Consider C29A C30U A42U, for which the yeast fitness is no more than 0.5.

In the case of U28G C31U A40C A57G, the yeast fitness was 0.837.

For the variant C27U C31U C55U, the yeast fitness stood at 0.643.

Take C27G C33G C60U C61G: the yeast fitness was 0.503.

For C27U U28G C31A G58C, the yeast fitness was no more than 0.5.

Take U28C C30A G39A C66U: the yeast fitness is 0.594.

For C27U G38C A40C A42C, the yeast fitness was no more than 0.5.

Turning to U28A C33G C49G G50U, the yeast fitness is no more than 0.5.

For the variant C29G A37U C55G, the yeast fitness was found to be 0.549.

For the variant C27U U54G A65C, the yeast fitness is no more than 0.5.

Turning to C29A G38A U54C A69U, the yeast fitness was no more than 0.5.

In the case of C27U G39A G68U, the yeast fitness came to 0.54.

For U28G C30A G51U, the yeast fitness is no more than 0.5.

As to C29A C30U C34U C61U C66A, the yeast fitness was no more than 0.5.

With U28C A69C, the yeast fitness stood at 0.94.

For the variant U28G C29U G50C, the yeast fitness is no more than 0.5.

Consider U28G G44C G48C, for which the yeast fitness turned out to be 0.556.

For C27U C30U A42C C55U A70G, the yeast fitness was no more than 0.5.

Consider U28A C34U A37U A45U A57G C61U, for which the yeast fitness was no more than 0.5.

Regarding U28A C55G C62U, the yeast fitness is no more than 0.5.

Consider C29A A37G U64A A70U, for which the yeast fitness is no more than 0.5.

Regarding C27U A45G U64A, the yeast fitness is 0.553.

As for C27G A70U, the yeast fitness was 0.74.

As for U28C G67U, the yeast fitness was 0.914.

For U28A A37G G51C A57C, the yeast fitness is no more than 0.5.

Consider C27U G44C G58C, for which the yeast fitness was found to be 0.655.

As for U28A G63A, the yeast fitness was 0.849.

As to C27G A36U U53A, the yeast fitness is no more than 0.5.

For U28G A43U, the yeast fitness worked out at 0.948.

In the case of U28A A69U, the yeast fitness worked out at 0.749.

Take C27U C34U U47C U53G A69U: the yeast fitness is no more than 0.5.

For the variant U28C A37C A69C, the yeast fitness is no more than 0.5.

With C27G C61U, the yeast fitness is 0.594.

Take C27G G44C: the yeast fitness is 0.569.

Consider C27G C30U G67A A70G, for which the yeast fitness was no more than 0.5.

In the case of C27G U64C, the yeast fitness stood at 0.693.

On to C27U U28A A37G C49U A57C G58C, for which the yeast fitness came out at 0.683.

C27G A42U G48A: the yeast fitness was no more than 0.5.

In the case of C27G A45C C49U G52A U59C, the yeast fitness worked out at 0.6.

Take C29A A40U U47A: the yeast fitness was 0.772.

On to C27U G41C U53A C62U, for which the yeast fitness was no more than 0.5.

With C27G U28G A36G U64C, the yeast fitness was no more than 0.5.

As to U28G G51C C55G, the yeast fitness is no more than 0.5.

For C27A U32G G51A G56C A70G, the yeast fitness was no more than 0.5.

Take U28C U32C C46G: the yeast fitness is 0.722.

Turning to U28C A40C G56C A65G, the yeast fitness was no more than 0.5.

As to U28C C31A C34G A45U, the yeast fitness is no more than 0.5.

In the case of U28G C30G A40C A42U G51A, the yeast fitness was no more than 0.5.

C27U A36C A42U C46U C62U G63A: the yeast fitness was no more than 0.5.

On to U28G G38U, for which the yeast fitness is 0.711.

In the case of U28G C55A, the yeast fitness was determined as 0.572.

With C29G A40U G50C G67U A69G, the yeast fitness was no more than 0.5.

With U28C G51C, the yeast fitness was 0.502.

For C29G A40U C66G, the yeast fitness was found to be 0.551.

Regarding C27U U32C C46G, the yeast fitness was determined as 0.765.

Regarding C27G U28A A65U, the yeast fitness is no more than 0.5.

As for U28C U35G A36C A65G C66A, the yeast fitness was no more than 0.5.

As to C27G A40C C60U, the yeast fitness was no more than 0.5.

Regarding C27G A40U, the yeast fitness is 0.682.

Consider C27G A40G, for which the yeast fitness worked out at 0.594.

On to C27G C30A C34G A45G C62U A69G, for which the yeast fitness is no more than 0.5.

For the variant U28A C31G G48A G51C C55G, the yeast fitness came to 0.523.

As to U28C G38C, the yeast fitness stood at 0.579.

Turning to C29A A37G C55A, the yeast fitness is no more than 0.5.

On to C27G U28A C30G C31U, for which the yeast fitness worked out at 0.51.

Consider U28A C66A, for which the yeast fitness was determined as 0.575.

On to C27U C62G, for which the yeast fitness was found to be 0.669.

With U28C G41C C49G, the yeast fitness is no more than 0.5.

With U28C G41C C49A, the yeast fitness is no more than 0.5.

C27G C30G C31U A42G U54C: the yeast fitness is no more than 0.5.

In the case of C27G C33U, the yeast fitness amounted to 0.592.

As for U28G C60A, the yeast fitness turned out to be 0.53.

For U28C A70U, the yeast fitness worked out at 0.87.

Turning to U28G A36U C60U, the yeast fitness was no more than 0.5.

In the case of C29G C33U A37G A40C, the yeast fitness was no more than 0.5.

On to U28C C33G G38A, for which the yeast fitness is no more than 0.5.

Regarding C27G A42U, the yeast fitness came to 0.721.

As to C27U U53C G63A, the yeast fitness was no more than 0.5.

As for C27U U32A, the yeast fitness amounted to 0.993.

Turning to U28A C30G A36C, the yeast fitness was no more than 0.5.

Turning to C27U A45C G48A A57U G67A, the yeast fitness was no more than 0.5.
